One compound from ChEMBL document CHEMBL2346606, “Inhibitors of the TAM subfamily of tyrosine kinases: synthesis and biological evaluation” (Eur J Med Chem, 2013) can be followed below.

Data set [1] in a line: Growth inhibition of African green monkey Vero cells at 10 uM after 72 hrs by […] assay relative to control. To be noted: chlorocebus sabaeus, read-out: GI. The format is cell-based. The method, boiled down: (§1)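 KB and Vero cells were grown in D-MEM with 10% FCS and antibiotics under 5% CO2, plated, then dosed 24 h later at 10^-5 M from DMSO (controls 1% DMSO). After 72 h, MTS was added for 3 h at 37 °C and A490 read. Inhibition = (1 − OD treated/OD control) × 100, in triplicate.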
In general terms: Tetrazolium dyes change colour on reduction, which living cells bring about.

Data set [2] has as its system MCF7. Description: Growth inhibition of human MCF7 cells at 10 uM after 72 hrs by […] assay relative to control. The format is functional. To be noted: MCF7, 72 h, read-out: GI. The essentials: (§2)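 HT29, MCF7 and PC-3 cells were grown in RPMI, plated, and treated 24 h later with compound in DMSO at 10^-5 M (DMSO controls, 1% final). After 72 h exposure, MTS reagent was added for 3 h at 37 °C and absorbance read at 490 nm. Proliferation inhibition = [1 − OD treated/OD control] × 100, triplicate experiments.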

The test system of data set [3] is PC-3. Description: Growth inhibition of human PC3 cells at 10 uM after 72 hrs by […] assay relative to control. The class given is functional. To be noted: PC-3, 72 h, read-out: GI. The method, boiled down: as §2
For data set [4], the system named is HT-29. Description: Growth inhibition of human HT-29 cells at 10 uM after 72 hrs by […] assay relative to control. The class given is functional. Conditions: HT-29, 72 h, read-out: GI. The method, boiled down: as §2
The test system of data set [5] is KB. The experiment in a line: Growth inhibition of human KB cells at 10 uM after 72 hrs by […] relative to control. The format is functional. To be noted: read-out: GI. The essentials:
as §1

Data set [6] deals with T1, Tyrosine-protein kinase receptor TYRO3 (Homo sapiens, UniProt Q06418).
T1 sequence (Q06418 whole entry): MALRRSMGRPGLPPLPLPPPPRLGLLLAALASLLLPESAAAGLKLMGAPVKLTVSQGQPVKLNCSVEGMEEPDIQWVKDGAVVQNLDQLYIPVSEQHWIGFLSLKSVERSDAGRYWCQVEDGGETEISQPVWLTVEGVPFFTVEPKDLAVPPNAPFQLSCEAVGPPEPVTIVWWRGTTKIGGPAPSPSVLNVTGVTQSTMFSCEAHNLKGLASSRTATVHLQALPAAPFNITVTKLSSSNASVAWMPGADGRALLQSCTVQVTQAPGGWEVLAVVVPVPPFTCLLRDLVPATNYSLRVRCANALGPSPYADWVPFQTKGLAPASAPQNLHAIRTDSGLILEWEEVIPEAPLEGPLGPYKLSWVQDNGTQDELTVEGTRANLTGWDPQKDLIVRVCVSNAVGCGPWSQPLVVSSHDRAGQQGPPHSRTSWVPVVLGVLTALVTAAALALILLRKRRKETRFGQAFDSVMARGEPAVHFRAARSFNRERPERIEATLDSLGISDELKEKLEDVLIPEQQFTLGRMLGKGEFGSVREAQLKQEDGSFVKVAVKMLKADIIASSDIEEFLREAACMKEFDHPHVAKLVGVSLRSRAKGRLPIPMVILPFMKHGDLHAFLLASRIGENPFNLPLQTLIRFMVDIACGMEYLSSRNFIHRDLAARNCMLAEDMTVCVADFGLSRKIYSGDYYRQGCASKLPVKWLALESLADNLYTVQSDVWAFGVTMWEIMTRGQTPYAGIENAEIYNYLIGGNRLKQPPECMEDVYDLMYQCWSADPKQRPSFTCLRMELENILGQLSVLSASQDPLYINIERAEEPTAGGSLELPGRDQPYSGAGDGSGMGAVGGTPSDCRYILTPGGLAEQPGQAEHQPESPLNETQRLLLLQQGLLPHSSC
Description: Binding affinity to TYRO3 (unknown origin) after 1 hr.

Data set [7] has as its target Hepatocyte growth factor receptor (Homo sapiens, UniProt P08581). The experiment in a line: Binding affinity to MET (unknown origin) after 1 hr.
Data set [8] has as its target T2, Tyrosine-protein kinase receptor UFO (Homo sapiens, UniProt P30530).
T2 sequence (P30530 whole entry): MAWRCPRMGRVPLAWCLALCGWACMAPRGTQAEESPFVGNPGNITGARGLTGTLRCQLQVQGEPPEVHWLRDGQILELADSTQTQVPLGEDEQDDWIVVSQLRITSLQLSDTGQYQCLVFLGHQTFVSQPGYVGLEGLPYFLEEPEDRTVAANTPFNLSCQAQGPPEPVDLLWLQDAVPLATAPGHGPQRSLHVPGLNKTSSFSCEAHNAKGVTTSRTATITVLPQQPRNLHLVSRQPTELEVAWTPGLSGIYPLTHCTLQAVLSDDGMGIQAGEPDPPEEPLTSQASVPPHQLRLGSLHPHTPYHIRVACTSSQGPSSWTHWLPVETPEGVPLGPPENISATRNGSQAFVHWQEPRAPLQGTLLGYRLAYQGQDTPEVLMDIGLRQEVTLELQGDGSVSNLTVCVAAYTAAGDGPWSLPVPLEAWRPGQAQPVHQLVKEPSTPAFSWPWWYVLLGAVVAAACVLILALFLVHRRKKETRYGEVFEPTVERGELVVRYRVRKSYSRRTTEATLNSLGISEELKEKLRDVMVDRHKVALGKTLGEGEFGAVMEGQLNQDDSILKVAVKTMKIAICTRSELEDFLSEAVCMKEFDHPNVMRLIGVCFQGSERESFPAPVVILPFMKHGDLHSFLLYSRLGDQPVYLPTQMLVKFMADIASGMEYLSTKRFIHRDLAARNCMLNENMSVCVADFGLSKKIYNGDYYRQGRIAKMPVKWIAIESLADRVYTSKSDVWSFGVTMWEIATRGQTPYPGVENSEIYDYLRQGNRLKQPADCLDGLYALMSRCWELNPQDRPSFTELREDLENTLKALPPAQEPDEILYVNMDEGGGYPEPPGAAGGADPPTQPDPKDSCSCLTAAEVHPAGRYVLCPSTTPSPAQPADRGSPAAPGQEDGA
Description: Binding affinity to AXL (unknown origin) after 1 hr.

Data set [9] has as its target T3, Tyrosine-protein kinase ABL1 (Homo sapiens, UniProt P00519). The experiment in a line: Binding affinity to phosphorylated ABL1 (unknown origin) after 1 hr.
The target in data set [10] is T3, Tyrosine-protein kinase ABL1. Description: Binding affinity to non phosphorylated ABL1 (unknown origin) after 1 hr.
Data set [11] concerns the target T4, Tyrosine-protein kinase Mer (Homo sapiens, UniProt Q12866).
T4 sequence (Q12866 whole entry): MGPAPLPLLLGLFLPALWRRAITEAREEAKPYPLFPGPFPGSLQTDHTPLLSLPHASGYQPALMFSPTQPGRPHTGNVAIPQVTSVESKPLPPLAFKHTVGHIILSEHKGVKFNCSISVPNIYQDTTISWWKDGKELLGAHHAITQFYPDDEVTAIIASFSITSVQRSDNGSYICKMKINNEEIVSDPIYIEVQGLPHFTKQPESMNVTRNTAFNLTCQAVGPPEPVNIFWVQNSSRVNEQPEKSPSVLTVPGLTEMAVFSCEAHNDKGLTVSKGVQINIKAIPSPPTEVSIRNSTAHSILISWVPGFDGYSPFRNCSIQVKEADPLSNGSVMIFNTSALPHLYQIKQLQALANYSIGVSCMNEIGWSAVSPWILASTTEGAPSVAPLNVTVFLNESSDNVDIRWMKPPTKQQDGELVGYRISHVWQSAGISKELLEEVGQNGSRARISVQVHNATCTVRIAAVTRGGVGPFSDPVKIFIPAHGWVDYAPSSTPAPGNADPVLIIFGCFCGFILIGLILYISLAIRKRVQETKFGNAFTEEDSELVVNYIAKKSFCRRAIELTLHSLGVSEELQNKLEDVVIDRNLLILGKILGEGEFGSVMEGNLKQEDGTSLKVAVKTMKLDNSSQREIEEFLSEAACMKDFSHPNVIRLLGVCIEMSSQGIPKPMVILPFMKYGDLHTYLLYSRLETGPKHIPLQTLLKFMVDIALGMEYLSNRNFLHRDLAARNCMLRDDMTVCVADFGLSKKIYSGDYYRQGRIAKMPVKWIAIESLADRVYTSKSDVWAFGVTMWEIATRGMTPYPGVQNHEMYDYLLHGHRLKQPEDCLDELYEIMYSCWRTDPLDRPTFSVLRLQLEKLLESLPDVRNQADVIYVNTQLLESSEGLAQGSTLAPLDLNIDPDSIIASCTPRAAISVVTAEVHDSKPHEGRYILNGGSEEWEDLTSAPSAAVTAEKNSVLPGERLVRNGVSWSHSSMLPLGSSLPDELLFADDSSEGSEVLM
Description: Binding affinity to MER (unknown origin) after 1 hr.

Molecules are shown by their SMILES.

T3 sequence (P00519 whole entry): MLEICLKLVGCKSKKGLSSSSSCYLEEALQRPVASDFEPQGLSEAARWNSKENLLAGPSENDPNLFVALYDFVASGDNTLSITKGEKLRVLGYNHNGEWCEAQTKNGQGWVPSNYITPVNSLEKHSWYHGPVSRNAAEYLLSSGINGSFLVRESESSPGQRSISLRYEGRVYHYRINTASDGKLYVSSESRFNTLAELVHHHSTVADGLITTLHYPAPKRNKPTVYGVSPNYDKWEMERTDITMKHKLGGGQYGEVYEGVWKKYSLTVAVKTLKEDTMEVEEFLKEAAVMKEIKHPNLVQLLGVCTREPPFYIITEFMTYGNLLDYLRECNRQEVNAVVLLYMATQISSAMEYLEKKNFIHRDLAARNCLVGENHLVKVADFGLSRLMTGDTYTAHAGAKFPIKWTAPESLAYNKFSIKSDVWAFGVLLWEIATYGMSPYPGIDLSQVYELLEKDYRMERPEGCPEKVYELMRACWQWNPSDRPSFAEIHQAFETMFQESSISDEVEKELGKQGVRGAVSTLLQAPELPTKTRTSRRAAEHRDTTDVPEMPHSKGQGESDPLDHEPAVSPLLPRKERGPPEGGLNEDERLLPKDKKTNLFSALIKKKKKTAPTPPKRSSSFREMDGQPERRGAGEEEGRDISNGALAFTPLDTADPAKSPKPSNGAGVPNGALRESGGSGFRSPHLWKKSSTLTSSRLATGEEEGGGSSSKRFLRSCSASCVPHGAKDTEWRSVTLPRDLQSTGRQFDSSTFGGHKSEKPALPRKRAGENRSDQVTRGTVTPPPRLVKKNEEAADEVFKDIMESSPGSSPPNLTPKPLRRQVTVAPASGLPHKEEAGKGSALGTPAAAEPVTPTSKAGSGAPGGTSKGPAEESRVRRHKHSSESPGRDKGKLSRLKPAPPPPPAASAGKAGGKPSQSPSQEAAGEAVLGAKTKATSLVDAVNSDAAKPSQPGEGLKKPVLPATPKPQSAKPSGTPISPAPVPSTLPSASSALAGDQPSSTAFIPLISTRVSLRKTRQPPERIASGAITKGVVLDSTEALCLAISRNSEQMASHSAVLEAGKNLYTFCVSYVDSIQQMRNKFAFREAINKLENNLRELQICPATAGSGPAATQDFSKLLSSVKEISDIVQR
Chain of Hepatocyte growth factor receptor (P08581 whole entry): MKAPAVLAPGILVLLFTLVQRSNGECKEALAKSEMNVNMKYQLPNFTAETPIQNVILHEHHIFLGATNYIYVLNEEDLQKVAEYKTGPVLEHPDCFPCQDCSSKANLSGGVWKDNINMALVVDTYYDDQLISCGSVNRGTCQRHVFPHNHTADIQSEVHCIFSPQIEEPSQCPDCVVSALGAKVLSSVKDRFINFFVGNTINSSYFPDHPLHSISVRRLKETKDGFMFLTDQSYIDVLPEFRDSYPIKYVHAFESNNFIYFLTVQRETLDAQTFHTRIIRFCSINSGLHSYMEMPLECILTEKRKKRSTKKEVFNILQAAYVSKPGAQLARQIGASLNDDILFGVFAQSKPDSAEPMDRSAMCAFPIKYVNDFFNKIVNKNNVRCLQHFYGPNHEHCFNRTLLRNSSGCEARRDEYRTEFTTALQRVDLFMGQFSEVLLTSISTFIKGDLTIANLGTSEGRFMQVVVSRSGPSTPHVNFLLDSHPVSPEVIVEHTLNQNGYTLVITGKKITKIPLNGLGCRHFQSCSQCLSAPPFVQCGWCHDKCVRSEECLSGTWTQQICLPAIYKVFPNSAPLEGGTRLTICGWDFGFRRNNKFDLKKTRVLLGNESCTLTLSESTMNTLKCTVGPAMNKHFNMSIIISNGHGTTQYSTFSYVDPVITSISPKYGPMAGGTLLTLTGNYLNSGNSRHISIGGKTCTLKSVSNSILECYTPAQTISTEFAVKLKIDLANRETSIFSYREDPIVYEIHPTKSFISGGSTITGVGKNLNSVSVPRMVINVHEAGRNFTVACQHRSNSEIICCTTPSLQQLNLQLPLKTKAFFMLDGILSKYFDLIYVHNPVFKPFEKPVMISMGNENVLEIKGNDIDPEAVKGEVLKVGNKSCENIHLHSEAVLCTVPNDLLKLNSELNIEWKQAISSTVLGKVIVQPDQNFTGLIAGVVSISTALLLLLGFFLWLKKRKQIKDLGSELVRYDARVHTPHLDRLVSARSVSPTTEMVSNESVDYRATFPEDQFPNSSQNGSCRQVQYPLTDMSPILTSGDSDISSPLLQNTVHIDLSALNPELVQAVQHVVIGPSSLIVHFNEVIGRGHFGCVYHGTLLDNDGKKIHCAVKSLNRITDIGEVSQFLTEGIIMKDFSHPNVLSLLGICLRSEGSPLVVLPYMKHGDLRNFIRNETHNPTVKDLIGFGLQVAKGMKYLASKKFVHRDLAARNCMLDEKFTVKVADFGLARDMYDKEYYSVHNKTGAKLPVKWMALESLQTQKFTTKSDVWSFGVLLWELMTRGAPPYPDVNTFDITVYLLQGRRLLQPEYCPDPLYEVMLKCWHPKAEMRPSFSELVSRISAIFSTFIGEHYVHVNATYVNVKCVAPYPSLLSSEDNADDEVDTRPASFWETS

Consider `O=C(Nc1ccc(Oc2ncnc3nc[nH]c23)c(F)c1)c1cccn(-c2ccc(F)cc2)c1=O`, for which the inhibition at 72 h, 10 µM in [1] was below 10%. The inhibition of growth at 10 µM in [2], in data set [3], in data set [4] and in data set [5] was below 10% throughout. The Kd turned out to be 200 nM in [6]; 65 nM in data set [7]; 39 nM in [8]; 40 µM in data set [9]; 6.6 µM in [10]; 42 nM in data set [11].

For orientation: Kd means the free concentration of one partner at which half of the binding sites on the other are occupied at equilibrium, for simple one-to-one binding.
